Source: ChEMBL document CHEMBL1142590, “Triterpenoid saponins from the roots of Pulsatilla koreana” (2005)
Values after ≈ are worked out from the molar mass of the structure shown.

Tested on: A549
Assay: Cytotoxicity against human A549 cells after 48 hrs by SRB assay
Format: functional
Conditions: A549, 48 h, read-out: ED50 (the source's name)
Procedure, shortened: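 A-549 human lung carcinoma cells grown adherent in RPMI-1640 with 5% heat-inactivated FBS, 37 °C, 5% CO2, humidified. Cells seeded in 96-well plates, preincubated 24 h, then exposed to compounds for 48 h. Fixed with cold 10% TCA, stained with 0.4% SRB in 1% acetic acid, OD read at 540 nm. ED50 = 50% growth inhibition; doxorubicin positive control.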

SMILES | EC50 [µg/mL]
C[C@@H]1O[C@@H](O[C@H]2[C@H](O[C@H]3CC[C@@]4(C)[C@@H](CC[C@]5(C)[C@@H]4CC=C4[C@H]6CC(C)(C)CC[C@]6(C(=O)O)CC[C@]45C)[C@]3(C)CO)OC[C@H](O)[C@@H]2O)[C@H](O)[C@H](O[C@@H]2O[C@H](CO)[C@@H](O[C@@H]3O[C@H](CO)[C@@H](O)[C@H](O)[C@H]3O)[C@H](O)[C@H]2O)[C@H]1O | > 10
C[C@@H]1O[C@@H](O[C@H]2[C@H](O[C@H]3CC[C@]4(C)[C@H]5CC=C6[C@H]7CC(C)(C)CC[C@]7(C(=O)O)CC[C@@]6(C)[C@]5(C)CC[C@H]4C3(C)C)OC[C@H](O[C@@H]3O[C@H](CO)[C@@H](O)[C@H](O)[C@H]3O)[C@@H]2O)[C@H](O)[C@H](O)[C@H]1O | 2.6 (≈ 2.9 µM)
C=C(C)[C@@H]1CC[C@]2(C(=O)O)CC[C@]3(C)[C@H](CC[C@@H]4[C@@]5(C)CC[C@H](O[C@@H]6OC[C@H](O[C@@H]7O[C@H](CO)[C@@H](O)[C@H](O)[C@H]7O)[C@H](O)[C@H]6O[C@@H]6O[C@@H](C)[C@H](O)[C@@H](O)[C@H]6O)C(C)(C)[C@@H]5CC[C@]43C)[C@@H]12 | > 10
C=C(C)[C@@H]1CC[C@]2(C(=O)O)CC[C@]3(C)[C@H](CC[C@@H]4[C@@]5(C)CC[C@H](O[C@@H]6OC[C@H](O[C@@H]7O[C@H](CO)[C@@H](O)[C@H](O)[C@H]7O)[C@H](O)[C@H]6O)[C@@](C)(CO)[C@@H]5CC[C@]43C)[C@@H]12 | > 10
C=C(C)[C@@H]1CC[C@]2(C(=O)O)CC[C@]3(C)[C@H](CC[C@@H]4[C@@]5(C)CC[C@H](O[C@@H]6OC[C@H](O[C@@H]7O[C@H](CO)[C@@H](O)[C@H](O)[C@H]7O)[C@H](O)[C@H]6O[C@@H]6O[C@@H](C)[C@H](O)[C@@H](O)[C@H]6O)[C@@](C)(CO)[C@@H]5CC[C@]43C)[C@@H]12 | > 10
C=C(C)[C@@H]1CC[C@]2(C(=O)O)CC[C@]3(C)[C@H](CC[C@@H]4[C@@]5(C)CC[C@H](O[C@@H]6OC[C@H](O)[C@H](O)[C@H]6O[C@@H]6O[C@@H](C)[C@H](O)[C@@H](O[C@@H]7O[C@H](CO)[C@@H](O)[C@H](O)[C@H]7O)[C@H]6O)[C@@](C)(CO)[C@@H]5CC[C@]43C)[C@@H]12 | > 10
C=C(C)[C@@H]1CC[C@]2(C(=O)O)CC[C@]3(C)[C@H](CC[C@@H]4[C@@]5(C)CC[C@H](O[C@@H]6OC[C@H](O)[C@H](O)[C@H]6O[C@@H]6O[C@@H](C)[C@H](O)[C@@H](O[C@@H]7O[C@H](CO)[C@@H](O)[C@H](O)[C@H]7O)[C@H]6O)C(C)(C)[C@@H]5CC[C@]43C)[C@@H]12 | > 10
C[C@@H]1O[C@@H](O[C@H]2[C@H](O[C@H]3CC[C@@]4(C)[C@@H](CC[C@]5(C)[C@@H]4CC=C4[C@H]6CC(C)(C)CC[C@]6(C(=O)O)CC[C@]45C)[C@]3(C)CO)OC[C@H](O)[C@@H]2O)[C@H](O)[C@H](O)[C@H]1O | 9.6 (≈ 12.8 µM)
COc1cccc2c1C(=O)c1c(O)c3c(c(O)c1C2=O)C[C@@](O)(C(=O)CO)C[C@@H]3O[C@H]1C[C@H](N)[C@H](O)[C@H](C)O1 [DOXORUBICIN] | 0.02 (≈ 0.0368 µM)
